Screens from PubChem.
A selection: hits, their analogues and other compounds. The true share with any hit is near 5.2%.
EBNA-1 inh – blocks EBNA-1 binding to DNA. EBNA-1 DNA binding, fluorescence polarization. inhibition, % at 14.8 µM. 300,000 compounds, 0.34% hits. AID 1950; in the data active = inhibition above about 28%
ZTA DNA inh – blocks Epstein-Barr virus ZTA, an EBNA-1 counter-screen. ZTA-DNA binding, fluorescence polarization. AID 2234. inhibition, % at 11 µM. P03206. 320,000 compounds, 0.15% hits; in the data active = inhibition above about 33%
Target sequence (P03206 whole entry, looked up): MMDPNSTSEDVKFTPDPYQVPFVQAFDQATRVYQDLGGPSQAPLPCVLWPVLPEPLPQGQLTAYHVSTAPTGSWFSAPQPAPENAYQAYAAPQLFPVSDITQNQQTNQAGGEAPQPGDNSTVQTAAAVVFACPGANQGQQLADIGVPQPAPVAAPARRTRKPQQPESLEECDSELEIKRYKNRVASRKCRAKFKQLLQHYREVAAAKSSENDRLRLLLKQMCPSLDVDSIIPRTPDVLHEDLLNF
ALR H2O2 inh – human ALR oxidase inhibition via reduced H2O2. P55789. purified ALR, DTT oxidation, H2O2 HRP-luminol luminescence. inhibition, % (test concentration not listed). 290,000 compounds, 3.8% hits. AID 485317;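 active = mean replicate inhibition above about 79%, with every replicate also reaching it, limit read from the data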
Target sequence (P55789 whole entry, looked up): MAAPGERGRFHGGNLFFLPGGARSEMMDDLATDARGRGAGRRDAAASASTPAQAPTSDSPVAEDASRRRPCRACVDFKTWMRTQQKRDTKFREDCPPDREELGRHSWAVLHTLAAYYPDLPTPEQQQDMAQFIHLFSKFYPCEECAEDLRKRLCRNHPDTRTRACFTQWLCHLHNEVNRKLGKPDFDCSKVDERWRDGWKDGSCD
core dimer inh – HCV core protein dimerization inhibition. TR-FRET GST/Flag-core106 dimerization, 1536-well. inhibition, % at 5 µM. 300,000 compounds, 0.33% hits. AID 1899;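 active = inhibition above the mean of all tested compounds plus 3 SD, set per screening campaign, cut at about 45% in these data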
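Assay system: tagged HCV core106 pair (GST and Flag); medium: KF-containing HEPES buffer, pH 7.45, DTT, CHAPS, BSA; also added: Eu donor and XL665 acceptor anti-tag antibodies; dosing: 5 µM single dose; timing: compound-protein-antibody incubation 4 h at 22.5 °C; signal: TR-FRET 671 and 617 nm emission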
PfM18AAP inh – blocks P. falciparum M18 aspartyl aminopeptidase | 290,000 compounds, 1.2% hits | recombinant PfM18AAP, H-Glu-NHMec fluorogenic cleavage | AID 1822 | inhibition, % at 7.35 µM;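 active = inhibition above the campaign mean inhibition over all tested compounds plus 3 SD, cut at about 28% in these data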;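 note: 0% = plate median of test compound wells and 100% = 2 mM ZnCl2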
HCV NS3 hel inh – blocks Hepatitis C virus NS3 helicase unwinding; NS3 helicase DNA unwinding, Cy5 molecular beacon fluorescence; 290,000 compounds, 0.56% hits; inhibition, % at 10.9 µM;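 active = inhibition above the mean of all tested compounds plus 3 SD, set per campaign, cut at about 35% in these data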;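 note: 0% = DMSO wells and 100% = thioflavine S control wells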
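Measured by: Cy5 fluorescence, 0 and 60 min reads / Assay system: NS3 helicase fragment of HCV / Control set: low DMSO, high thioflavine S at 110 µM / Times: 1 h reaction at 25 °C, ATP-initiated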
An asterisk follows results filed as active; x = no result given.

SMILES	EBNA-1 inh	ZTA DNA inh	ALR H2O2 inh	core dimer inh	PfM18AAP inh	HCV NS3 hel inh
CCOC(=O)/C(C#N)=C\C=C1C=CN(C)C=C1	-2	2	99*	-49	6	0
O=C(CC1C(=O)NCCN1Cc1cccc(C(F)(F)F)c1)NC1CCCCCC1 (stereo not drawn)	-3	-1	0	9	3	-16
CC[n+]1c(-c2ccccc2)csc1Nc1c(C)n(C)n(-c2ccccc2)c1=O	-4	-16	99*	-3	-3	3
CCOc1ccc(/C=N/NC(=O)C2(O)c3ccccc3-c3ccccc32)cc1	17	-10	-5	-1	0	-5
CCOc1ccc(/C=C2\SC(=S)N(CCC(=O)O)C2=O)cc1	7	-15	3	1	3	-2
CC(C)(C)c1ccc(C(=O)Nn2cnnc2)cc1	-4	4	11	10	13	8
COc1ccc(-n2c(CCC(=O)O)ccc2-c2ccc(F)cc2)c(OC)c1	16	17	12	11	11	5
C/C(Cl)=C\Cn1c(Nc2ccccc2)nc2c1c(=O)n(C)c(=O)n2C	-2	16	87*	7	-6	-7
COc1cccc(C2NC(=O)c3sc(=S)n(-c4ccccc4)c3N2)c1 (stereo not drawn)	6	3	97*	-2	8	2
Cc1ccc2cc3c(NS(=O)(=O)c4cccc5nonc45)nn(CC(C)C)c3nc2c1	7	15	98*	7	3	5
O=S(=O)(c1ccc(S(=O)(=O)N(Cc2ccccc2)Cc2ccco2)cc1)N1CCCC1	6	-12	94*	1	-5	-2
CCCCOc1cccc(C(=O)N(Cc2ccccc2)C2CCS(=O)(=O)C2)c1 (stereo not drawn)	-5	-2	-7	4	-11	-15
CNC(=S)N/N=C/c1ccc(N(C)C)cc1	11	7	99*	-16	7	12
CC(C)(C)NC(=O)C(c1ccncc1)N(Cc1cccs1)C(=O)c1csnn1 (stereo not drawn)	-14	-1	-2	0	7	3
CC1CC(C)CN(S(=O)(=O)c2cc3c4c(c2)CCC(=O)N4CCC3)C1 (stereo not drawn)	1	-1	x	0	x	x
Cc1onc(-c2ccccc2)c1C(=O)NNC(=S)NC(=O)/C=C/c1ccccc1	2	9	76*	9	8	4
CCCCc1nnc(NC(=O)c2ccccc2OCc2c(C)noc2C)s1	-5	8	-4	0	x	x
O=C(O)CCCCN1C(=O)/C(=C\c2ccc(OCc3ccccc3)c(OCc3ccccc3)c2)SC1=S	11	19	-8	3	2	9
Cc1nc(N)sc1-c1csc(Nc2ccccc2)n1	-18	-18	18	-2	14	5
CCOC(=O)N1CCC(NC(=O)CS(=O)(=O)Cc2nc(-c3cccc(Cl)c3)oc2C)CC1	1	13	52	4	-2	-1
Nc1c(-c2ccccc2)c(CSc2nc3ccccc3[nH]2)nn1-c1cccc(Cl)c1	5	6	91*	22	6	14
Oc1ccc(Nc2nc(-c3ccccc3F)nc3ccccc23)cc1	-7	-17	100*	-23	-13	-6
Cc1ccc(NC(=S)NNC(=O)Nc2ccccc2)cc1	7	-10	97*	2	42*	-15
O=C(Nc1nccs1)c1cncc(Br)c1	-5	2	31	-5	10	-2
Cc1cc(NC(=O)c2cc(-c3ccncc3)nc3c(C)cccc23)no1	-4	13	-5	54*	1	-3
SMILES	EBNA-1 inh	ZTA DNA inh	ALR H2O2 inh	core dimer inh	PfM18AAP inh	HCV NS3 hel inh
O=C(c1ccc2c(c1)OCO2)N1CCN(c2ccccc2)CC1	-3	-24	98*	-8	-2	4
CC1(C)CC(=O)C2=C(C1)NC(=S)C(C#N)C21CCCCC1 (stereo not drawn)	1	10	-2	1	29*	-9
Cc1[nH]n(-c2cccc3ccccc23)c(=O)c1/C=N/c1sc2c(c1C#N)CCC2	-5	-4	34	14	14	7
COc1cc(/C=C2\SC(=Nc3ccccc3)NC2=O)cc(Cl)c1O	3	-2	56	-8	13	-5
Cc1ccc(NS(=O)(=O)c2ccc(Cl)c(C(=O)Nc3cccc(C(=O)O)c3)c2)cc1	5	11	-3	6	-6	12
OC1COC(O)C(O)C1O (stereo not drawn)	3	5	-34	7	x	x
O=C(CSc1nc2ccccc2c(=O)[nH]1)c1cccs1	8	1	15	0	7	7
Cc1ccccc1S(=O)(=O)NNC(=O)C(=O)NNc1ccccn1	-1	-15	99*	-5	8	7
O=C(CN1CCOc2ccccc21)NCc1ccc(F)cc1	1	26	98*	-3	3	-6
COc1cccc(-c2csc(NNC(=O)c3cccs3)n2)c1	-3	-18	96*	0	18	14
CC(=O)Nc1ccc(S[C@@H](CCN2CC[C@H](C(C)(C)C)CCC2=O)c2ccccc2)cc1	x	9	97*	x	x	x
CCNC(=S)N1CCN(Cc2ccc3c(c2)OCO3)CC1	-10	-3	x	-6	2	-14
CN(C)c1ccc(/C=N/NC(=O)c2ccccc2O)o1	-14	2	-8	-2	10	-1
COc1ccc(CN2CCN(C(=O)c3cccc4ccccc34)CC2)cc1Br	0	16	x	23	5	-4
CCN1C(=O)CSC1=Nc1ccc(OC)cc1	10	-4	-2	4	-5	-4
CCOC(=O)C1=CC[C@H]2c3c(c4ccccc4n3C)C(=O)C1N2Cc1ccccc1	x	x	-3	x	x	x
CCN(CC)c1ccc(/C=N/NC(=O)c2c(Cl)cnn2C)c(O)c1	2	-2	99*	-20	9	5
Nc1nn(-c2ccccc2)c(N)c1N=Nc1ccc2c(c1)OCO2	13	9	95*	-19	21	-10
Cc1cccc(-n2ncc3c2CCCC3NC(=O)C2=CC(=O)CC(C)(C)O2)c1C (stereo not drawn)	-3	7	-3	3	-3	-14
CCOc1cc(C2C3=C(CC(C)(C)CC3=O)N(CCCOC)C3=C2C(=O)CC(C)(C)C3)ccc1O	x	x	5	x	31*	28
